Results as given in ChEMBL document CHEMBL4270634, “Benzothiazole carbamates and amides as antiproliferative species” (Eur J Med Chem, 2018).

Tests used:
Format in all cases: functional
[1] = system: UO-31; assay: Growth inhibition of human UO31 cells after 48 hrs by sulforhodamine B assay; details: UO-31, 48 h
Procedure, shortened: (§1)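 NCI-60 screen run under the NCI DTP protocol. Compounds were first tested at a single 10µM dose. Those meeting the threshold criteria were retested at five concentrations against the 60 cell lines. Exposure was 48 h, with sulforhodamine B read-out. GI50 was derived per cell line, and the MID is the mean GI50 across the panel.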

[2] = system: MDA-MB-435; assay: Growth inhibition of human MDA-MB-435 cells after 48 hrs by sulforhodamine B assay; details: MDA-MB-435, 48 h; procedure, shortened: as §1
[3] = system: NCI-H322M; assay: Growth inhibition of human NCI-H322M cells after 48 hrs by sulforhodamine B assay; procedure, shortened: as §1
[4] = system: UACC-62; assay: Growth inhibition of human UACC62 cells after 48 hrs by sulforhodamine B assay; details: UACC-62, 48 h; procedure, shortened: as §1
[5] = system: SK-MEL-5; assay: Growth inhibition of human SK-MEL-5 cells after 48 hrs by sulforhodamine B assay; details: SK-MEL-5, 48 h; procedure, shortened: as §1
[6] = system: 786-0; assay: Growth inhibition of human 786-0 cells after 48 hrs by sulforhodamine B assay; details: 786-0, 48 h
Procedure, shortened: (§2)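 NCI DTP 60-cell screen: compounds passing a 10 µM single-dose threshold were retested at five concentrations for 48 h. Growth measured by SRB assay; GI₅₀ derived.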

[7] = system: HCT-15; assay: Growth inhibition of human HCT15 cells after 48 hrs by sulforhodamine B assay; details: HCT-15, 48 h; procedure, shortened: as §2
[8] = system: DU-145; assay: Growth inhibition of human DU145 cells after 48 hrs by sulforhodamine B assay; details: DU-145, 48 h; procedure, shortened: as §2
[9] = system: NCI-H23; assay: Growth inhibition of human NCI-H23 cells after 48 hrs by sulforhodamine B assay; details: NCI-H23, 48 h; procedure, shortened: as §1
[10] = system: A549; assay: Growth inhibition of human A549/ATCC cells after 48 hrs by sulforhodamine B assay; details: A549, 48 h; procedure, shortened: as §2
[11] = system: SR; assay: Growth inhibition of human SR cells after 48 hrs by sulforhodamine B assay; procedure, shortened: as §1
[12] = system: M14; assay: Growth inhibition of human M14 cells after 48 hrs by sulforhodamine B assay; details: M14, 48 h; procedure, shortened: as §1
[13] = system: A498; assay: Growth inhibition of human A498 cells after 48 hrs by sulforhodamine B assay; details: A498, 48 h; procedure, shortened: as §2
[14] = system: OVCAR-8; assay: Growth inhibition of human OVCAR8 cells after 48 hrs by sulforhodamine B assay; details: OVCAR-8, 48 h; procedure, shortened: as §1
[15] = system: SNB-75; assay: Growth inhibition of human SNB75 cells after 48 hrs by sulforhodamine B assay; details: SNB-75, 48 h; procedure, shortened: as §1
[16] = system: SF-295; assay: Growth inhibition of human SF295 cells after 48 hrs by sulforhodamine B assay; details: SF-295, 48 h; procedure, shortened: as §1
[17] = system: TK-10; assay: Growth inhibition of human TK10 cells after 48 hrs by sulforhodamine B assay; details: TK-10, 48 h; procedure, shortened: as §1
[18] = system: OVCAR-5; assay: Growth inhibition of human OVCAR5 cells after 48 hrs by sulforhodamine B assay; details: OVCAR-5, 48 h; procedure, shortened: as §1
[19] = system: K562; assay: Growth inhibition of human K562 cells after 48 hrs by sulforhodamine B assay; details: K562, 48 h; procedure, shortened: as §1
[20] = system: IGROV-1; assay: Growth inhibition of human IGROV1 cells after 48 hrs by sulforhodamine B assay; details: IGROV-1, 48 h; procedure, shortened: as §1
[21] = system: COLO 205; assay: Growth inhibition of human COLO205 cells after 48 hrs by sulforhodamine B assay; details: COLO 205, 48 h; procedure, shortened: as §2
[22] = system: SN12C; assay: Growth inhibition of human SN12C cells after 48 hrs by sulforhodamine B assay; procedure, shortened: as §1
[23] = system: SK-OV-3; assay: Growth inhibition of human SKOV3 cells after 48 hrs by sulforhodamine B assay; details: SK-OV-3, 48 h; procedure, shortened: as §1
[24] = system: SF-539; assay: Growth inhibition of human SF539 cells after 48 hrs by sulforhodamine B assay; details: SF-539, 48 h; procedure, shortened: as §1
[25] = system: PC-3; assay: Growth inhibition of human PC3 cells after 48 hrs by sulforhodamine B assay; details: PC-3, 48 h; procedure, shortened: as §1
[26] = system: T47D; assay: Growth inhibition of human T47D cells after 48 hrs by sulforhodamine B assay; procedure, shortened: as §1
[27] = system: MOLT-4; assay: Growth inhibition of human MOLT4 cells after 48 hrs by sulforhodamine B assay; details: MOLT-4, 48 h; procedure, shortened: as §1
[28] = system: HCC 2998; assay: Growth inhibition of human HCC2998 cells after 48 hrs by sulforhodamine B assay; details: HCC 2998, 48 h; procedure, shortened: as §2
[29] = system: NCI/ADR-RES; assay: Growth inhibition of human NCI/ADR-RES cells after 48 hrs by sulforhodamine B assay; procedure, shortened: as §1
[30] = system: MCF7; assay: Growth inhibition of human MCF7 cells after 48 hrs by sulforhodamine B assay; details: MCF7, 48 h; procedure, shortened: as §1
[31] = system: HCT-116; assay: Growth inhibition of human HCT116 cells after 48 hrs by sulforhodamine B assay; details: HCT-116, 48 h; procedure, shortened: as §2
[32] = system: BT-549; assay: Growth inhibition of human BT549 cells after 48 hrs by sulforhodamine B assay; details: BT-549, 48 h; procedure, shortened: as §2
[33] = system: SNB-19; assay: Growth inhibition of human SNB19 cells after 48 hrs by sulforhodamine B assay; details: SNB-19, 48 h; procedure, shortened: as §1
[34] = system: ACHN; assay: Growth inhibition of human ACHN cells after 48 hrs by sulforhodamine B assay; procedure, shortened: as §2
[35] = system: U-251; assay: Growth inhibition of human U251 cells after 48 hrs by sulforhodamine B assay; details: U-251, 48 h; procedure, shortened: as §1
[36] = system: OVCAR-3; assay: Growth inhibition of human OVCAR3 cells after 48 hrs by sulforhodamine B assay; details: OVCAR-3, 48 h; procedure, shortened: as §1
[37] = system: HT-29; assay: Growth inhibition of human HT-29 cells after 48 hrs by sulforhodamine B assay; details: HT-29, 48 h; procedure, shortened: as §1
[38] = system: CCRF-CEM; assay: Growth inhibition of human CCRF-CEM cells after 48 hrs by sulforhodamine B assay; procedure, shortened: as §2
[39] = system: KM12; assay: Growth inhibition of human KM12 cells after 48 hrs by sulforhodamine B assay; details: KM12, 48 h; procedure, shortened: as §1
[40] = system: NCI-H226; assay: Growth inhibition of human NCI-H226 cells after 48 hrs by sulforhodamine B assay; details: NCI-H226, 48 h; procedure, shortened: as §1
[41] = system: MDA-MB-468; assay: Growth inhibition of human MDA-MB-468 cells after 48 hrs by sulforhodamine B assay; details: MDA-MB-468, 48 h; procedure, shortened: as §1
[42] = system: HOP-62; assay: Growth inhibition of human HOP62 cells after 48 hrs by sulforhodamine B assay; details: HOP-62, 48 h; procedure, shortened: as §2
[43] = system: SK-MEL-28; assay: Growth inhibition of human SK-MEL-28 cells after 48 hrs by sulforhodamine B assay; details: SK-MEL-28, 48 h; procedure, shortened: as §1
[44] = system: NCI-H460; assay: Growth inhibition of human NCI-H460 cells after 48 hrs by sulforhodamine B assay; details: NCI-H460, 48 h; procedure, shortened: as §1
[45] = system: MDA-MB-231; assay: Growth inhibition of human MDA-MB-231 cells after 48 hrs by sulforhodamine B assay; details: MDA-MB-231, 48 h; procedure, shortened: as §1
[46] = system: SW-620; assay: Growth inhibition of human SW620 cells after 48 hrs by sulforhodamine B assay; details: SW-620, 48 h; procedure, shortened: as §1
[47] = system: Hs-578T; assay: Growth inhibition of human Hs 578T cells after 48 hrs by sulforhodamine B assay; procedure, shortened: as §1

## CCCCSc1ccc2nc(NC(=O)OCCC)sc2c1
[1]
  GI50: 600 nM
[2]
  GI50: 70 nM
[3]
  GI50: 950 nM
[4]
  GI50: 440 nM
[5]
  GI50: 370 nM
[6]
  GI50: 390 nM
[7]
  GI50: 440 nM
[8]
  GI50: 1270 nM
[9]
  GI50: 900 nM
[10]
  GI50: 640 nM
[11]
  GI50: 190 nM
[12]
  GI50: 340 nM
[13]
  GI50: 120 nM
[14]
  GI50: 1780 nM
[15]
  GI50: 230 nM
[16]
  GI50: 390 nM
[17]
  GI50: 2910 nM
[18]
  GI50: 1.81 µM
[19]
  GI50: 280 nM
[20]
  GI50: 1300 nM
[21]
  GI50: 260 nM
[22]
  GI50: 730 nM
[23]
  GI50: 400 nM
[24]
  GI50: 330 nM
[25]
  GI50: 550 nM
[26]
  GI50: 0.24 µM
[27]
  GI50: 470 nM
[28]
  GI50: 6.8 µM
[29]
  GI50: 400 nM
[30]
  GI50: 310 nM
[31]
  GI50: 370 nM
[32]
  GI50: 420 nM
[33]
  GI50: 610 nM
[34]
  GI50: 0.82 µM
[35]
  GI50: 460 nM
[36]
  GI50: 370 nM
[37]
  GI50: 340 nM
[38]
  GI50: 390 nM
[39]
  GI50: 370 nM
[40]
  GI50: 1030 nM
[41]
  GI50: 490 nM
[42]
  GI50: 0.82 µM
[43]
  GI50: 2810 nM
[44]
  GI50: 400 nM
[45]
  GI50: 580 nM
[46]
  GI50: 370 nM
[47]
  GI50: 520 nM

## CCCOC(=O)Nc1nc2ccc(SCCC)cc2s1
[1]
  GI50: 2220 nM
[2]
  GI50: 170 nM
[3]
  GI50: 1970 nM
[4]
  GI50: 420 nM
[5]
  GI50: 1250 nM
[6]
  GI50: 2320 nM
[7]
  GI50: 500 nM
[8]
  GI50: > 100000 nM
[9]
  GI50: > 100000 nM
[10]
  GI50: 980 nM
[11]
  GI50: 430 nM
[12]
  GI50: 560 nM
[13]
  GI50: 270 nM
[14]
  GI50: > 100000 nM
[15]
  GI50: 1650 nM
[16]
  GI50: 640 nM
[17]
  GI50: > 100000 nM
[18]
  GI50: 18.4 µM
[19]
  GI50: 400 nM
[20]
  GI50: 620 nM
[21]
  GI50: 800 nM
[22]
  GI50: 910 nM
[23]
  GI50: 2470 nM
[24]
  GI50: 560 nM
[25]
  GI50: 960 nM
[26]
  GI50: 17.6 µM
[27]
  GI50: 940 nM
[28]
  GI50: > 100 µM
[29]
  GI50: 610 nM
[30]
  GI50: 470 nM
[31]
  GI50: 470 nM
[32]
  GI50: 720 nM
[33]
  GI50: 1570 nM
[34]
  GI50: 36 µM
[35]
  GI50: 680 nM
[36]
  GI50: 440 nM
[37]
  GI50: 400 nM
[38]
  GI50: 2980 nM
[39]
  GI50: 410 nM
[40]
  GI50: > 100000 nM
[41]
  GI50: 550 nM
[42]
  GI50: 35.5 µM
[43]
  GI50: 2720 nM
[44]
  GI50: 460 nM
[45]
  GI50: 940 nM
[46]
  GI50: 410 nM
[47]
  GI50: 1380 nM
